Experimental data gathered from unrelated publications.
Each line is one published result; the experiments were not run side by side.
Target: BDNF/NT-3 growth factors receptor (NTRK2, Homo sapiens, UniProt Q16620)

| Compound | test | conditions | measurement | value |
| --- | --- | --- | --- | --- |
| CNC(=O)c1cc(Oc2ccc(NC(=O)Nc3ccc(Cl)c(C(F)(F)F)c3)cc2)ccn1 | cell-free assay | 10 µM | inhibition | 99% |
| Cc1cc(NC(=O)c2cccc3cc(-c4cccc5[nH]nc(N)c45)ccc23)ccc1F | enzyme activity, inhibitor | 0.1 µM | activity vs control | 107% |
| CNC(=O)Nc1ccc2c(c1)[C@@]1(CC2)OC(=O)N(CC(=O)N(Cc2ccc(F)cc2)[C@@H](C)C(F)(F)F)C1=O | cell-free assay, competition with immobilised ligand | 1 µM | remaining binding | 89% |
| CC(C)(C)c1nc(-c2cccc(NS(=O)(=O)c3c(F)cccc3F)c2F)c(-c2ccnc(N)n2)s1 | enzyme activity, inhibitor, radiometric | 1 µM | remaining activity | 100% |
| O=C(Cc1ccc(C(F)(F)F)cc1)Nc1cccc(C(=O)Nc2ccc3[nH]ncc3c2)c1 | enzyme activity, inhibitor, FRET | 1 µM | inhibition | 16.8% |
| O=C1Nc2ccc(Cl)cc2C1=Cc1cc(Cl)c(O)c(Cl)c1 | cell-free assay | 0.5 µM | remaining signal | 61.1% |
| Cc1ccc(C(=O)NCc2ccsc2)cc1C#Cc1cn(C(C)C)c2ncnc(N)c12 | enzyme activity, inhibitor | 1 µM | activity vs control | 58% |
| O=C(Nc1cccc(C(=O)Nc2ccc3[nH]ncc3c2)c1)Nc1ccccc1C(F)(F)F | enzyme activity, inhibitor, FRET | 1 µM | inhibition | 25.7% |
| O=C(Nc1ccc(Oc2ccc(F)cc2)cc1)N1CCc2ncccc2[C@H]1c1ccc(F)cc1 | cell-free assay, competition with immobilised ligand | 1 µM | remaining binding | 84% |
| O=C(Nc1ccc(F)cc1)Nc1cccc(C(=O)Nc2ccc3[nH]ncc3c2)c1 | enzyme activity, inhibitor, FRET | 1 µM | inhibition | 16.8% |
| C[C@H](c1cccc(C#N)c1)n1cc(Cl)cc(C(N)=O)c1=N | cell-free assay, competition with immobilised ligand | 1 µM | remaining binding | 100% |
| O=C(Nc1cccc(C(=O)Nc2ccc3[nH]ncc3c2)c1)Nc1cccc(C(F)(F)F)c1 | enzyme activity, inhibitor, FRET | 1 µM | inhibition | 24.5% |
| CS(=O)(=O)NCC[C@H](NC(=O)c1cncc2c1cnn2-c1ccc(F)cc1)c1ccnc(S(C)(=O)=O)c1 | cell-free assay, competition with immobilised ligand | 1 µM | remaining binding | 100% |
| O=C(Nc1cnn(-c2csc(C(=O)NC3COC3)c2)c1)Nc1ccccc1Cl | enzyme activity, inhibitor | 5 µM | remaining activity | 84.2% |
| Cc1nccc(COC(=O)N2C[C@@H]3[C@@H](CNC(=O)c4ccc5[nH]nnc5c4)[C@@H]3C2)n1 | cell-free assay, competition with immobilised ligand | 1 µM | remaining binding | 100% |
| Cc1ccc(C(=O)Nc2ccc(CN3CCN(C)CC3)c(C(F)(F)F)c2)cc1C#Cc1cnc2cccnn12 | cell-free assay | 23.5 nM | remaining signal | 2.3% |
| O=C(Nc1ccc2[nH]ncc2c1)c1cccc(NC(=O)c2cc(C(F)(F)F)ccc2F)c1 | enzyme activity, inhibitor, FRET | 1 µM | inhibition | 13.5% |
| CN(c1ccnc(CNc2nc(Nc3ccc4c(c3)CC(=O)N4)ncc2C(F)(F)F)n1)S(C)(=O)=O | cell-free assay, competition with immobilised ligand | 1 µM | remaining binding | 21% |
| O=C(Nc1ccc(C(F)(F)F)cc1)Nc1cccc(C(=O)Nc2ccc3[nH]ncc3c2)c1 | enzyme activity, inhibitor, FRET | 1 µM | inhibition | 14% |
| N#CCCc1ccc2c(c1)-c1[nH]c3ccc([N+](=O)[O-])cc3c1CC(=O)N2 | cell-free assay | 0.5 µM | remaining signal | 86.4% |
